Calls of active or inactive are those of the source. The calls are words filed in the database; no cut-off is given here.
Legend:
Plasmodium falciparum [1] = assay: Antiplasmodial activity against synchronous culture of chloroquine-resistant Plasmodium falciparum W2 ring stage parasite infected in human erythrocytes assessed as accumulation of ring forms at 100 uM after 24 to 72 hrs by Wright's eosin methylene blue staining based microscopic analysis; assay type: functional, organism-based
In short: (§1)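 Stage-specificity test on W2 parasites in human erythrocytes, started at 2% parasitaemia. Parasites cultured at 2% hematocrit in complete medium at 37 °C.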

[2] = Cytotoxicity against human HepG2 cells after 72 hrs by MTT assay; assay type: cell-based
In short: (§2)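 VERO (ATCC CCL-81) and HepG2 (ATCC HB-8065) cells were exposed for 24, 48 or 72 h to an […] dilution series from 400 to 1.56 μM. CC50 was taken from the concentration–response curve. Triplicates, with at least three independent cultures (n = 3).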

Plasmodium falciparum [3] = assay: Antiplasmodial activity against synchronous culture of chloroquine-resistant Plasmodium falciparum W2 ring stage parasite infected in human erythrocytes assessed as parasite cell death at 100 uM up to 72 hrs by Wright's eosin methylene blue staining based microscopic analysis; assay type: functional, organism-based; in short: as §1
[4] = Resistance index, ratio of IC50 for chloroquine-resistant Plasmodium falciparum W2 infected in human erythrocytes to IC50 for chloroquine-sensitive Plasmodium falciparum 3D7; assay type: functional
Plasmodium falciparum [5] = assay: Antiplasmodial activity against Plasmodium falciparum assessed as combination index in presence of artemisinin; assay type: functional
In short: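 Chloroquine-resistant P. falciparum W2 was grown in fresh human O+ erythrocytes at 2% hematocrit in complete medium at 37 °C. Artemisinin was co-tested with the triterpene using the one-point Chou–Talalay method, at a minimum of one combination ratio. CI is the sum of the two FICs: ≤1 synergy, 1–2 additivity, >2 antagonism. Triplicates, n = 3 independent cultures.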

Plasmodium falciparum [6] = assay: Antiplasmodial activity against chloroquine-sensitive Plasmodium falciparum 3D7; assay type: functional, organism-based
[7] = Selectivity index, ratio of CC50 for human HepG2 cells to IC50 for chloroquine-resistant Plasmodium falciparum W2; assay type: toxicity; conditions: read-out: Ratio CC50/IC50
In short: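 SI = HepG2 CC50 / W2 IC50. CC50 came from HepG2 growth inhibition over a 400–1.56 µM dilution series, read at 24, 48 and 72 h. IC50 came from the W2 erythrocyte assay (100–3.12 µM range). Triplicates, at least three independent cultures.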

[8] = Cytotoxicity against African green monkey Vero cells after 72 hrs by MTT assay; assay type: cell-based; conditions: chlorocebus sabaeus; in short: as §2
Plasmodium falciparum [9] = assay: Antiplasmodial activity against chloroquine-resistant Plasmodium falciparum W2 infected in human erythrocytes; assay type: functional, organism-based
In short: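 P. falciparum W2 grown in fresh human O+ erythrocytes at 2% hematocrit in complete medium, 37 °C. Compounds tested over a 100–3.12 µM dilution series. IC50 estimated from the dose-response curve relative to drug-free control wells (100% parasite viability). Artemisinin run in parallel as control. Triplicates, at least three independent cultures (n = 3).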

Plasmodium falciparum [10] = assay: Antiplasmodial activity against Plasmodium falciparum assessed as potentiation of artemisinin-induced antimalarial activity by measuring dose reduction index relative to artemisinin alone; assay type: functional
Plasmodium falciparum [11] = assay: Antiplasmodial activity against synchronous culture of chloroquine-resistant Plasmodium falciparum W2 ring stage parasite infected in human erythrocytes assessed as reduction in parasitaemia at 100 uM after 24 to 72 hrs by Wright's eosin methylene blue staining based microscopic analysis; assay type: functional, organism-based; in short: as §1
Subtilisin Carlsberg = molecular target: T1, Subtilisin Carlsberg (Bacillus licheniformis, UniProt P00780); assay: Inhibition of Bacillus licheniformis subtilisin A by green-fluorescent BODIPY FL dye based fluorescence assay
T1 sequence (P00780 whole entry): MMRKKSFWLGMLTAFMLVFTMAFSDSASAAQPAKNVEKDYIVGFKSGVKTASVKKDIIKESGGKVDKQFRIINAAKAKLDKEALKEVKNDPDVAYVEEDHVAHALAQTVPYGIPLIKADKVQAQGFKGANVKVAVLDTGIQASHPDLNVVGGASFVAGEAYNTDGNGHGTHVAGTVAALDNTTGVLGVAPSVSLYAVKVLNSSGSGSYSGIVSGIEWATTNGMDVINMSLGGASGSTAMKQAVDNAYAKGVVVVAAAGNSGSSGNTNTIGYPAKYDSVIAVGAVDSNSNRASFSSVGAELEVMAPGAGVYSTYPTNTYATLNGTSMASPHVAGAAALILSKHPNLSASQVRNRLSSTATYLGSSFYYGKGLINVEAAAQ
In short: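 Purified B. licheniformis subtilisin A tested with a commercial fluorescent peptidase/protease kit, following the kit protocol. Test compound ranged from 5 to 0.01 mM. Fluorescence plotted against log inhibitor concentration.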

Plasmodium falciparum [12] = assay: Antiplasmodial activity against synchronous culture of chloroquine-resistant Plasmodium falciparum W2 ring stage parasite infected in human erythrocytes assessed as delayed appearance of trophozoites at 100 uM after 24 to 72 hrs by Wright's eosin methylene blue staining based microscopic analysis; assay type: functional, organism-based; in short: as §1

Compound: C=C(C)[C@@H]1CC[C@]2(C(=O)O)CC[C@]3(C)[C@H](CC[C@@H]4[C@@]5(C)CC[C@H](OC(=O)CCC)C(C)(C)[C@@H]5CC[C@]43C)[C@@H]12
- Activity (Plasmodium falciparum [1]): Active
- CC50 at 72 h [2]: > 400 µM
- Activity (Plasmodium falciparum [3]): Active
- Ratio IC50 [4]: 0.68
- CI (Plasmodium falciparum [5]): 1.34
- IC50 (Plasmodium falciparum [6]): 5 µM
- selectivity ratio [7]: > 117
- CC50 at 72 h [8]: > 400 µM
- IC50 (Plasmodium falciparum [9]): 3.4 µM
- Activity_index (Plasmodium falciparum [10]): 4
- Activity (Plasmodium falciparum [11]): Active
- IC50 (Subtilisin Carlsberg): 93 µM
- Activity (Plasmodium falciparum [12]): Active

Reference: ChEMBL document CHEMBL4184121, “Semisynthesis, cytotoxicity, antimalarial evaluation and structure-activity relationship of two series of triterpene derivatives” (Bioorg Med Chem Lett, 2018)
